Shown are actives, neighbours in structure and some others; about 2.7% of the full set was active somewhere.
RBBP9 inhibitor – human RBBP9 hydrolase inhibition. recombinant RBBP9, FP-Rh probe fluorescence polarization. O75884. hit rate 0.2% among 220,000. inhibition, % at 7.94 µM;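 active = inhibition above the campaign mean of all tested compounds plus 3 SD, cut at about 14% in these data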
Target sequence (O75884 whole entry, looked up): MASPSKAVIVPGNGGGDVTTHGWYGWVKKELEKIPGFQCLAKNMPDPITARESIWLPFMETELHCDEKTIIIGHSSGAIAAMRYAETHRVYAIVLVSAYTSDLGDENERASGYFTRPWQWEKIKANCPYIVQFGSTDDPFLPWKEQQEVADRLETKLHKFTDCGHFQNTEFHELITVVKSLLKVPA
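Test system: recombinant human RBBP9. Quantity: 2.5 µM RBBP9 dispensing solution, before mixing. Detection: FP readout at 525/598 nm. Reagent: Serine-hydrolase probe FP-Rh, 375 nM pre-mixing. Measure: % inhibition. Control set: DMSO-treated enzyme wells and wells lacking RBBP9. Buffer or medium: Tris-NaCl-Pluronic buffer, pH 8.0. Times: preincubation 30 min plus labeling 45 min at 25 °C.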
L929 necroptosis – L929 zVAD cell death inhibition; L929 zVAD necroptosis rescue, ATP luminescence, 24 h; with zVAD 60 µM; hit rate 0.38% among 220,000; AID 1377; viability rescue, % at 10 µM;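 active = activation, scaled between plate controls, above about 75%, limit read from the data; inactive = activation under that limit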
PfM18AAP inh-1 – blocks P. falciparum M18 aspartyl aminopeptidase; recombinant PfM18AAP, H-Glu-NHMec fluorogenic cleavage; inhibition, % at 7.35 µM; hit rate 1.2% among 290,000; AID 1822;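 active = inhibition above the campaign mean inhibition over all tested compounds plus 3 SD, cut at about 28% in these data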
TNF death inh – blocks TNF-alpha induced death of Jurkat FADD-/- cells. Jurkat FADD-/- TNF necroptosis rescue, ATP luminescence, 24 h; 0 = TNF only, 100 = no-TNF cells. activation (protection from cell death), % at 10 µM. hit rate 0.068% among 220,000. AID 463075;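 active = activation, meaning protection from cell death, of at least 50% relative to plate controls; inactive = activation below 50%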;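 note: necroptosis triggered by 40 ng/mL TNF-alpha added together with compound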
p97 inhibitor – blocks human p97 ATPase activity; recombinant p97 ATPase, Kinase-Glo ATP luminescence, 3 h; P55072; inhibition, % at 8 µM; hit rate 0.42% among 220,000; AID 1481; in the data active = inhibition above about 15%
Wee1 degr inh – blocks degradation of human Wee1 kinase; reporter increase, % at 5 µM; P30291; hit rate 1.2% among 220,000; HeLa Luc-Wee1K328M stability, luciferase luminescence; 100% = proteasome inhibitor MG132 effect;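 active = activation above the mean of all tested compounds plus 3 SD, set per screening run, cut at about 8.8% in these data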;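 note: cells exposed to compound for 20 h before luminescence read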
PfM18AAP inh-2 – PfM18AAP inhibition, confirmation; inhibition, % at 7.35 µM; shares compounds with PfM18AAP inh-1; recombinant PfM18AAP, H-Glu-NHMec fluorogenic cleavage; hit rate 28% among 2,400; AID 2170;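 active = mean inhibition over replicate wells above the hit cutoff set for the earlier primary screen, cut at about 29% in these data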
CTSL1 confirm – counter-screen for PFM18AAP inhibitors: confirmation of human cathepsin L inhibitors; shares compounds with PfM18AAP inh-1; purified cathepsin L1, Z-Leu-Arg-MCA fluorescence; inhibition, % at 5.96 µM; 2,400 tested, under 10 active; AID 2178;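 active = average inhibition across replicates above the hit cutoff set in the earlier primary screen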
Target sequence (P07711 whole entry, looked up): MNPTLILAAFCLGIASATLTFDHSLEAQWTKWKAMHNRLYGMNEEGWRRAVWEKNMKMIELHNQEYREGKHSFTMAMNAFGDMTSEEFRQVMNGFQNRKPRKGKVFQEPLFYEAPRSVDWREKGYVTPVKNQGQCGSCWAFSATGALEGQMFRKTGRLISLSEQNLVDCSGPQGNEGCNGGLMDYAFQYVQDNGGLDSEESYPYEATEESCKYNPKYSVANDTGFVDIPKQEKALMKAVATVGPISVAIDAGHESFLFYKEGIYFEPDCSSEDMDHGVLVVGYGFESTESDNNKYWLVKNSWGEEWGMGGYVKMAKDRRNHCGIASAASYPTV
Large screens that a line does not name were inactive (follow-up assays come after a bar, where shown).

CCOC(=O)c1sc(NC(=O)CSc2ncn[nH]2)c(C#N)c1C	PfM18AAP inh-1 40.2 | PfM18AAP inh-2 inactive | CTSL1 confirm inactive
O=C(CSc1nnc(NC(=O)c2c(F)cccc2F)s1)NC1CC1	none (no result: RBBP9 inhibitor, L929 necroptosis, TNF death inh, p97 inhibitor, Wee1 degr inh)
O=C(c1ccc(N2CCOCC2)cc1[N+](=O)[O-])N1CCOCC1	none
COc1ccc(Cn2c(=O)[nH]c3cc(C(=O)N4CCN(c5ccccn5)CC4)ccc3c2=O)cc1	none
Nc1[nH]n(-c2ccccc2)c(=O)c1N=Nc1ccc2c(c1)OCCO2	none
O=C(COc1ccc(C(=S)N2CCOCC2)cc1Cl)Nc1ccccc1Cl	PfM18AAP inh-1 42.2 | PfM18AAP inh-2 inactive | CTSL1 confirm inactive
CCOC(=O)c1ccc(-n2c(N)c(C(=O)NCc3ccco3)sc2=S)cc1	none
CNc1ncc(Cc2ccccc2)s1	none
O=C(Nc1nc2c(s1)CCc1ccccc1-2)c1cccs1	none
C=CCc1c(C)nc(-c2ccccc2)nc1N/N=C(\C)c1ccc(N)cc1	PfM18AAP inh-1 52 | PfM18AAP inh-2 inactive | CTSL1 confirm inactive
Cc1ccc(C2C3=C(CCCC3=O)Nc3[nH]c(=S)[nH]c(=O)c32)cc1 (centres undefined)	PfM18AAP inh-1 40.5 | PfM18AAP inh-2 38.2 | CTSL1 confirm inactive
COc1ccccc1NS(=O)(=O)c1ccc(NC(C)=O)cc1	PfM18AAP inh-1 68 | PfM18AAP inh-2 inactive | CTSL1 confirm inactive
O=C(N/N=C/c1ccncc1)c1cc2ccccc2cc1O	none (no result: RBBP9 inhibitor, L929 necroptosis, TNF death inh, p97 inhibitor, Wee1 degr inh)
c1ccc(Nc2ccnc(Nc3ccccc3)n2)cc1	none
CN1C(=O)N(c2cccc3ccccc23)C(n2cncn2)C1(C)C (centres undefined)	PfM18AAP inh-1 81 | PfM18AAP inh-2 77 | CTSL1 confirm inactive
Cc1ccc(C)c(NC(=S)c2ccc3ccccc3n2)c1	none
O=C(COc1cccc(C(F)(F)F)c1)N1CCN(c2ccc(O)cc2)CC1	PfM18AAP inh-1 32.8 | PfM18AAP inh-2 inactive | CTSL1 confirm inactive
Cn1c(CCN2CCCCC2)nc2cc([N+](=O)[O-])ccc21	none
O=C(CC12CC3CC(CC(C3)C1)C2)NC(=S)Nc1ccc(CN2CCOCC2)cc1	none
COc1ccc(-[n+]2c(C)cc(/C=C3\Sc4ccccc4N3C)cc2C)cc1	PfM18AAP inh-1 45 | PfM18AAP inh-2 inactive | CTSL1 confirm inactive
CCOC(=O)c1sc(NC(=O)CSc2n[nH]c(-c3ccccc3)n2)c(C#N)c1C	none
CN1CCN(C(=S)NC(=O)c2ccc(S(=O)(=O)N3CCOCC3)cc2)CC1	PfM18AAP inh-1 44.6 | PfM18AAP inh-2 inactive | CTSL1 confirm inactive
COc1cccc(/C=N/Nc2nnc(C)n2N)c1OCc1ccccc1Cl	PfM18AAP inh-1 41 | PfM18AAP inh-2 inactive | CTSL1 confirm inactive
COc1ccc(NC(=O)Nn2cnnc2)cc1OC	PfM18AAP inh-1 55.3 (no result: RBBP9 inhibitor, L929 necroptosis, TNF death inh, p97 inhibitor, Wee1 degr inh) | PfM18AAP inh-2 43.9 | CTSL1 confirm inactive
O=C(O)CSCC(=O)Nc1ccc(-c2nc3ccccc3s2)cc1	none
COc1ccc(C(=O)NNC2=CC(=O)CC(C)(C)C2)cc1OC	PfM18AAP inh-1 40 (no result: L929 necroptosis) | PfM18AAP inh-2 inactive | CTSL1 confirm inactive
Nn1cnnc1N/N=C/c1cccc(Cl)c1Cl	PfM18AAP inh-1 52 (no result: RBBP9 inhibitor, L929 necroptosis, TNF death inh, p97 inhibitor, Wee1 degr inh) | PfM18AAP inh-2 inactive | CTSL1 confirm inactive
CCC[n+]1c2ccccc2cc2ccccc21	PfM18AAP inh-1 47 (no result: RBBP9 inhibitor, L929 necroptosis, TNF death inh, p97 inhibitor, Wee1 degr inh) | PfM18AAP inh-2 inactive | CTSL1 confirm inactive
Cc1occc1C(=O)NNC1=CC(=O)CC(C)(C)C1	PfM18AAP inh-1 55 | PfM18AAP inh-2 30 | CTSL1 confirm inactive
COC(=O)C1CCN(C(=O)CSc2nc3ccc(OC)cc3[nH]2)CC1	none
O=C(Nc1cccc(Cl)c1)N(CCN1CCOCC1)Cc1ccccc1F	PfM18AAP inh-1 71.4 | PfM18AAP inh-2 inactive | CTSL1 confirm inactive
Cc1cn(-c2cc(NC(=O)c3ccc(C)c(NC(=O)c4cccc(-c5cn[nH]c(=O)c5)c4)c3)cc(C(F)(F)F)c2)cn1	none (no result: RBBP9 inhibitor, L929 necroptosis, TNF death inh, p97 inhibitor, Wee1 degr inh)
COc1ccc(-c2oc(NC(=O)CCl)c(C#N)c2-c2ccc(OC)cc2)cc1	none
Nn1cnnc1N/N=C/c1ccccc1C(F)(F)F	PfM18AAP inh-1 48 (no result: RBBP9 inhibitor, L929 necroptosis, TNF death inh, p97 inhibitor, Wee1 degr inh) | PfM18AAP inh-2 inactive | CTSL1 confirm inactive
NC(=O)NC(=O)COC(=O)CCSc1ccccc1	none
